Experiments:
FLC clone 745 [1] = assay: Induction of cell cycle arrest in HMBA-stimulated mouse FLC clone 745 cells assessed as accumulation cells at G2/M phase at 10^-6 M after 72 hrs by PI staining based flow cytometric analysis (reference value: 9.86%); assay type: functional; conditions: dose 1 10^-6M, at 1 µM
Procedure, shortened: (§1)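 MEL cells plated at 5 × 10^5 per well and synchronized by serum deprivation for 24 h. Cells then incubated with compound at 10−6 M, alone or with HMBA 5 × 10−3 M, for 24, 48 and 72 h. Fixed in 70% ethanol overnight at 4 °C, stained with propidium iodide, and DNA content measured by flow cytometry to assign subG1, G1, S, G2/M and >4N fractions.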

FLC clone 745 [2] = assay: Induction of cell cycle arrest in HMBA-stimulated mouse FLC clone 745 cells assessed as accumulation cells at S phase at 10^-6 M after 48 hrs by PI staining based flow cytometric analysis (reference value: 31.43%); assay type: functional; conditions: dose 1 10^-6M, at 1 µM; procedure, shortened: as §1
K562 [3] = assay: Induction of apoptosis in human K562 cells assessed as effect on Bcl-2 mRNA expression level at 1 to 10 uM cells after 48 hrs by qPCR analysis; assay type: toxicity, cell-based; conditions: k562, 48 h, dose 1-10 µM
Procedure, shortened: (§2)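 K562 cells at 10^5 cells/ml grown without compound (control) or with 10−6 M or 10−5 M compound for 48 h. Total RNA isolated, then checked by gel electrophoresis and spectrophotometry. Transcripts quantified by qPCR.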

FLC clone 745 [4] = assay: Induction of cell cycle arrest in mouse FLC clone 745 cells assessed as accumulation cells at S phase at 10^-6 M after 48 hrs by PI staining based flow cytometric analysis (reference value: 29.53%); assay type: functional; conditions: dose 1 10^-6M, at 1 µM; procedure, shortened: as §1
FLC clone 745 [5] = assay: Induction of cell cycle arrest in mouse FLC clone 745 cells assessed as accumulation cells at G2/M phase at 10^-6 M after 48 hrs by PI staining based flow cytometric analysis (reference value: 28.15%); assay type: functional; conditions: dose 1 10^-6M, at 1 µM; procedure, shortened: as §1
FLC clone 745 [6] = assay: Induction of cell cycle arrest in HMBA-stimulated mouse FLC clone 745 cells assessed as accumulation cells at G2/M phase at 10^-6 M after 48 hrs by PI staining based flow cytometric analysis (reference value: 6.67%); assay type: functional; conditions: dose 1 10^-6M, at 1 µM; procedure, shortened: as §1
FLC clone 745 [7] = assay: Induction of cell cycle arrest in mouse FLC clone 745 cells assessed as accumulation cells at subG1 phase at 10^-6 M after 72 hrs by PI staining based flow cytometric analysis (reference value: 9.87%); assay type: functional; conditions: dose 1 10^-6M, at 1 µM; procedure, shortened: as §1
FLC clone 745 [8] = assay: Induction of cell cycle arrest in mouse FLC clone 745 cells assessed as accumulation cells at G2/M phase at 10^-6 M after 72 hrs by PI staining based flow cytometric analysis (reference value: 24.82%); assay type: functional; conditions: dose 1 10^-6M, at 1 µM; procedure, shortened: as §1
K562 [9] = assay: Induction of apoptosis in human K562 cells assessed as effect on caspase-8 mRNA expression level at 1 to 10 uM cells after 48 hrs by qPCR analysis; assay type: toxicity, cell-based; conditions: k562, 48 h, dose 1-10 µM; procedure, shortened: as §2
[10] = Cytotoxicity against HMBA-stiumulated mouse FLC clone 745 cells assessed as cell viability measured after 48 hrs by Neubauer chamber based microscopic analysis (reference value: 50.563%); assay type: toxicity; conditions: HMBA-stimulated FLC clone 745 cells, read-out: Activity
FLC clone 745 [11] = assay: Induction of cell cycle arrest in HMBA-stimulated mouse FLC clone 745 cells assessed as accumulation cells at > 4N phase at 10^-6 M after 24 hrs by PI staining based flow cytometric analysis (reference value: 9.83%); assay type: functional; conditions: dose 1 10^-6M, at 1 µM; procedure, shortened: as §1
FLC clone 745 [12] = assay: Induction of cell cycle arrest in mouse FLC clone 745 cells assessed as accumulation cells at > 4N phase at 10^-6 M after 48 hrs by PI staining based flow cytometric analysis (reference value: 7.11%); assay type: functional; conditions: dose 1 10^-6M, at 1 µM; procedure, shortened: as §1
K562 [13] = assay: Induction of apoptosis in human K562 cells assessed as effect on caspase-9 mRNA expression level at 1 to 10 uM cells after 48 hrs by qPCR analysis; assay type: toxicity, cell-based; conditions: k562, 48 h, dose 1-10 µM; procedure, shortened: as §2
FLC clone 745 [14] = assay: Induction of cell cycle arrest in HMBA-stimulated mouse FLC clone 745 cells assessed as accumulation cells at subG1 phase at 10^-6 M after 72 hrs by PI staining based flow cytometric analysis (reference value: 58.77%); assay type: functional; conditions: dose 1 10^-6M, at 1 µM; procedure, shortened: as §1
FLC clone 745 [15] = assay: Induction of cell cycle arrest in mouse FLC clone 745 cells assessed as accumulation cells at > 4N phase at 10^-6 M after 72 hrs by PI staining based flow cytometric analysis (reference value: 14.89%); assay type: functional; conditions: dose 1 10^-6M, at 1 µM; procedure, shortened: as §1
FLC clone 745 [16] = assay: Induction of cell cycle arrest in mouse FLC clone 745 cells assessed as accumulation cells at G2/M phase at 10^-6 M after 24 hrs by PI staining based flow cytometric analysis (reference value: 14.35%); assay type: functional; conditions: dose 1 10^-6M, at 1 µM; procedure, shortened: as §1
FLC clone 745 [17] = assay: Induction of cell cycle arrest in HMBA-stimulated mouse FLC clone 745 cells assessed as accumulation cells at > 4N phase at 10^-6 M after 48 hrs by PI staining based flow cytometric analysis (reference value: 2.83%); assay type: functional; conditions: dose 1 10^-6M, at 1 µM; procedure, shortened: as §1
FLC clone 745 [18] = assay: Induction of cell cycle arrest in mouse FLC clone 745 cells assessed as accumulation cells at subG1 phase at 10^-6 M after 48 hrs by PI staining based flow cytometric analysis (reference value: 9.79%); assay type: functional; conditions: dose 1 10^-6M, at 1 µM; procedure, shortened: as §1

For COc1cc2c(cc1OCCCN1CCCC1)N=C(N)C21CCC1, the Activity (FLC clone 745 [1]) was 6.21%, the Activity (FLC clone 745 [2]) was 28.62% and the Activity (K562 [3]) was “Non-Toxic”. For the same compound, the Activity (FLC clone 745 [4]) was 29.12%, the Activity (FLC clone 745 [5]) was 22.21% and the Activity (FLC clone 745 [6]) was 5.67%. The Activity (FLC clone 745 [7]) was 39.53%, the Activity (FLC clone 745 [8]) was 11.32% and the Activity (K562 [9]) was “Non-Toxic”. It also gave a viability at 48 h [10] of 42.8%, an Activity (FLC clone 745 [11]) of 9.28% and an Activity (FLC clone 745 [12]) of 9.4%. For the same compound, the Activity (K562 [13]) was “Non-Toxic”, the Activity (FLC clone 745 [14]) was 62.86% and the Activity (FLC clone 745 [15]) was 11.78%. The Activity (FLC clone 745 [16]) was 9.04%, the Activity (FLC clone 745 [17]) was 3.08% and the Activity (FLC clone 745 [18]) was 18.28%.
